Test results reported in paper PMC2841041 (Developmental cell, 2010).
Values belong to the molecule of their own block, whether it stands above or below them. Peptide text beside a SMILES is read from it. * marks the point of attachment. Cbz = O=C(OCc1ccccc1)*; CH2F = FC*

Columns and labels:
[1] = tested on: HeLa cells expressing CTFβ-GFP; assay: Processing of CTFβ-GFP; format: cell-based; details: immunoblot, antibody to GFP; for CTFα and C31 from CTFβ-GFP: DAPT-treated cells
Outline: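 CTFβ-GFP (wild-type, D664A or F689A/F690A/E691A) expressed in HeLa cells, or in mock- or μ4-siRNA-depleted cells. Same handling: lipofection, 8–16 h, then 16 h ± 250 nM DAPT, 100 μM E-64 and/or 200 μM Z-VAD-FMK, anti-GFP immunoblot; mean ± SD, n=3. Aβ: 4 h [35S]Met-Cys labelling at 37°C, medium immunoprecipitated with 6E10, Tricine 10–20% gels, fluorography; mean ± SD, n=4.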

HeLa cells = assay: Pulse-chase / immunoblot analysis of APP processing and CTF levels; format: cell-based; details: 250 nM DAPT; decrease elicited by FFE mutation or μ4 depletion
[2] = tested on: HeLa cells expressing APP-CFP; assay: Immunoblot of APP-CFP fragments; format: cell-based; details: for C31 fragment levels/formation: DAPT-treated cells
Outline: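 HeLa cells transfected (Lipofectamine 2000, 1 h, 37°C, no FBS) with C-terminally CFP-tagged APP (wild-type, D664A or F689A/F690A/E691A), or μ4-siRNA-depleted twice and then APP-CFP-transfected. Analysed 8–16 h post-transfection after 16 h ± 250 nM DAPT, 100 μM E-64 and/or 200 μM Z-VAD-FMK. Pellet/supernatant fractionation in some runs. SDS-PAGE, anti-GFP immunoblot. Fragment levels given as mean ± SD of three experiments.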

[3] = tested on: APP distribution in HeLa cells; assay: Immunofluorescence microscopy, intracellular distribution of APP; format: cell-based
μ4 subunit of AP-4 = assay: Yeast two-hybrid; format: binding, human; details: His-deficient plates, 30°C
[4] = tested on: ε, β4 and σ4 subunits of AP-4; assay: Y2H of APP tail with other AP-4 subunits; format: binding
mutant μ4 = assay: Yeast two-hybrid; format: binding, human
Outline: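 Yeast co-transformed with Gal4ad fused to wild-type or point-mutant human μ4 (mutations introduced by site-directed mutagenesis) and Gal4bd fused to the APP tail (human APP695 template). Cells spotted on His-deficient and His-containing plates and incubated at 30°C; growth on −His scored as interaction. Controls: Gal4bd-mouse p53 with Gal4ad-SV40 large T antigen.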

[5] = target: T1, recombinant μ4 C-terminal domain (Homo sapiens, UniProt O00189, C235S/C431S); assay: Isothermal titration calorimetry; format: binding; details: purified components, synthetic peptide
T1 sequence (O00189 160-453 C235S/C431S): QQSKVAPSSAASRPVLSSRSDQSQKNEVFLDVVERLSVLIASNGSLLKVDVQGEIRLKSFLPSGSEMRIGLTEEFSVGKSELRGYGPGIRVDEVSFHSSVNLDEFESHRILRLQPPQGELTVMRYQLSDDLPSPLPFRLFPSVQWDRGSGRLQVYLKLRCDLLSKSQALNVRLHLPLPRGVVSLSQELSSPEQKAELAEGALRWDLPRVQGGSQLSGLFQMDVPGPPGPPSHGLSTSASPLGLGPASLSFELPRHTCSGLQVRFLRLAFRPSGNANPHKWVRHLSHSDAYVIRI

μ1, μ2 and μ3 subunits = assay: Y2H of APP signal with other AP μ subunits; format: binding
[6] = target: T2, recombinant μ4 C-terminal domain (160–453; C235S, C431S) (human, UniProt O00189 160-453, C235S | C431S); assay: ITC
T2 sequence (looked up): T1 sequence (O00189 160-453 C235S/C431S)

Molecule: C[C@H](NC(=O)Cc1cc(F)cc(F)c1)C(=O)N[C@H](C(=O)OC(C)(C)C)c1ccccc1 [DAPT]
- AICDγ formation/levels from CTFβ-GFP [1]: prevented AICDγ formation
- CTFα and C31 from CTFβ-GFP [1]: resulted in the appearance of CTFα and C31
- effect of DAPT on the decrease in steady-state CTFα levels (HeLa cells): abrogated the decrease in steady-state CTFα levels
- C31 fragment levels/formation ([2]; immunoblot, antibody to GFP): increased the levels of a smaller, soluble fragment
- difference in AICDγ-CFP levels / CTF accumulation with DAPT ([2]; FFE mutation or μ4 depletion, incubation with DAPT): abolished by incubation with DAPT, resulting in the accumulation of equal amounts of CTFs under all conditions
- AICDγ-CFP formation/levels ([2]; immunoblot, antibody to GFP): precluded AICDγ-CFP formation
- CTFα-CFP levels ([2]; immunoblot, antibody to GFP, DAPT 250 nM): increased CTFα-CFP levels

Molecule: COC(=O)C[C@H](NC(=O)[C@H](C)NC(=O)[C@@H](NC(=O)OCc1ccccc1)C(C)C)C(=O)CF [Z-VAD-FMK] (Cbz-Val-Ala-Asp(OMe)-CH2F)
- CTFα and C31 from CTFβ-GFP [1]: absence
- C31 fragment levels/formation ([2]; immunoblot, antibody to GFP): prevented

Molecule: C[C@@H]1C[C@@H]([C@H](O)CC2CC(=O)NC(=O)C2)C(=O)[C@@H](C)C1 [cycloheximide, reference compound]
- effect on APP-WT staining ([3]; inhibition of protein synthesis, mock- and μ4-depleted cells): rapid disappearance of APP-WT staining in both mock- and μ4-depleted cells

Molecule: APP tail: cytosolic tail of APP fused to Gal4bd
- Y2H interaction with μ4 (μ4 subunit of AP-4): interacted exclusively with the μ4 subunit of AP-4
- Y2H interaction with ε, β4 and σ4 [4]: did not bind to the APP tail
- Y2H binding to μ4 S257A/H256A/F255A (mutant μ4; Ser-257 to Ala together with His-256 and Phe-255 to Ala): completely abolished binding
- Y2H binding to μ4 F255A/R283D (mutant μ4; double mutation of Phe-255 and Arg-283): completely abrogated
- Y2H binding to μ4 S257A (mutant μ4; mutation of Ser-257 to Ala): no detectable effect
- Y2H binding to μ4 H256A, E265A or R283A (mutant μ4; single mutation of His-256, Glu-265, Arg-283 to Ala): little or no effect on the interaction
- Y2H binding to μ4 F255A or R283D (mutant μ4; single mutation of Phe-255 to Ala, or Arg-283 to Asp): drastically reduced
- Y2H binding to μ4 H256A/E265A/R283A (mutant μ4; triple mutation): greatly decreased the interaction

Molecule: APP-WT: wild-type APP expressed in HeLa cells
- localization of APP to endosomes ([3]; HeLa cells, normal conditions, n=11): 74 ± 8%

Molecule: ENPTAKAAEQ
- binding site number / binding by ITC [5]: but not a substituted ENPTAKAAEQ variant, bound

Molecule: YKFFE
- Y2H interaction with μ1, μ2, μ3 (μ1, μ2 and μ3 subunits): does not bind to these μ subunits

Molecule: YKYLE
- Y2H interaction with μ4 (μ4 subunit of AP-4): indeed bind to μ4

Molecule: YRFLE
- Y2H interaction with μ4 (μ4 subunit of AP-4): indeed bind to μ4

- stoichiometry N [6]: 1
Molecule: ENPTYKFFEQ [synthetic ENPTYKFFEQ peptide derived from the APP tail]
